Data published in ChEMBL document CHEMBL3774372, “Design, physico-chemical properties and biological evaluation of some new N-[(phenoxy)alkyl]- and N-{2-[2-(phenoxy)ethoxy]ethyl}aminoalkanols as anticonvulsant agents” (Bioorg Med Chem, 2016).
Activity calls are given as the source filed them.

Experiments:
Mus musculus [1] = test: Anticonvulsant activity in mouse assessed as protection against maximal electric shock-induced seizures at 30 mg/kg, ip measured after 0.5 hrs; type: functional, organism-based
Summary of the method: (§1)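 Mice dosed ip with suspension in 0.5% methylcellulose; maximal electroshock applied at the listed time after dosing. Protection = abolition of hindlimb tonic extension component of seizure; reported as animals protected/animals tested.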

Mus musculus [2] = test: Anticonvulsant activity in mouse assessed as protection against maximal electric shock-induced seizures at 30 mg/kg, ip measured after 4 hrs; type: functional, organism-based; summary of the method: as §1
Mus musculus [3] = test: Anticonvulsant activity in mouse assessed as protection against maximal electric shock-induced seizures at 100 mg/kg, ip measured after 0.5 hrs; type: functional, organism-based; summary of the method: as §1
Mus musculus [4] = test: Anticonvulsant activity in mouse assessed as protection against maximal electric shock-induced seizures at 100 mg/kg, ip measured after 4 hrs; type: functional, organism-based; summary of the method: as §1
Mus musculus [5] = test: Anticonvulsant activity in mouse assessed as protection against subcutaneous pentylenetetrazol-induced seizures at 30 mg/kg, ip measured after 0.5 hrs; type: functional, organism-based
Summary of the method: (§2)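 Mice dosed ip as 0.5% methylcellulose suspension; pentylenetetrazole 85 mg/kg in 0.9% NaCl injected subcutaneously into posterior midline, animals watched at least 30 min. Protection = no threshold seizure (single clonic spasm episode lasting ≥5 s); scored protected/tested.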

Mus musculus [6] = test: Anticonvulsant activity in mouse assessed as protection against subcutaneous pentylenetetrazol-induced seizures at 100 mg/kg, ip measured after 0.5 hrs; type: functional, organism-based; summary of the method: as §2
Mus musculus [7] = test: Anticonvulsant activity in mouse assessed as protection against subcutaneous pentylenetetrazol-induced seizures at 30 mg/kg, ip measured after 4 hrs; type: functional, organism-based; summary of the method: as §2
Mus musculus [8] = test: Anticonvulsant activity in mouse assessed as protection against subcutaneous pentylenetetrazol-induced seizures at 100 mg/kg, ip measured after 4 hrs; type: functional, organism-based; summary of the method: as §2
Mus musculus [9] = test: Neurotoxicity in mouse at 30 mg/kg, ip after 0.5 hrs by rotarod test; type: toxicity, organism-based; conditions: in vivo
Summary of the method: (§3)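 Mice were dosed ip with compound suspended in 0.5% methylcellulose. Rotarod: a 1 in. knurled rod turning at 6 rpm. Neurotoxicity was scored as failure to stay on the rod for at least 1 min in each of three trials. Results are given as the number of animals affected out of the number tested.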

Mus musculus [10] = test: Neurotoxicity in mouse at 30 mg/kg, ip after 4 hrs by rotarod test; type: toxicity, organism-based; conditions: in vivo; summary of the method: as §3
Mus musculus [11] = test: Neurotoxicity in mouse at 100 mg/kg, ip after 4 hrs by rotarod test; type: toxicity, organism-based; conditions: in vivo; summary of the method: as §3
Mus musculus [12] = test: Neurotoxicity in mouse at 300 mg/kg, ip after 0.5 hrs by rotarod test; type: toxicity, organism-based; conditions: in vivo; summary of the method: as §3
Rattus norvegicus [13] = test: Anticonvulsant activity in rat assessed as protection against maximal electric shock-induced seizures at 30 mg/kg, po measured after 0.5 hrs; type: functional, organism-based
Summary of the method: (§4)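 Rats dosed ip or orally as 0.5% methylcellulose suspension; maximal electroshock at listed time. Protection = abolition of hindlimb tonic extension; 4 rats per group, scored protected/tested.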

Rattus norvegicus [14] = test: Anticonvulsant activity in rat assessed as protection against maximal electric shock-induced seizures at 30 mg/kg, po measured after 1 hr; type: functional, organism-based; summary of the method: as §4
Mus musculus [15] = test: Anticonvulsant activity in mouse assessed as protection against maximal electric shock-induced seizures at 3 mg/kg, ip measured after 0.5 hrs; type: functional, organism-based; summary of the method: as §1
Rattus norvegicus [16] = test: Anticonvulsant activity in rat assessed as protection against maximal electric shock-induced seizures at 30 mg/kg, po measured after 2 hrs; type: functional, organism-based; summary of the method: as §4
Rattus norvegicus [17] = test: Neurotoxicity in rat at 30 mg/kg, po after […] by rotarod test; type: toxicity, organism-based; conditions: in vivo
Rattus norvegicus [18] = test: Neurotoxicity in rat at 30 mg/kg, po after 0.5 hrs by rotarod test; type: toxicity, organism-based; conditions: in vivo
Rattus norvegicus [19] = test: Neurotoxicity in rat at 30 mg/kg, po after 1 hr by rotarod test; type: toxicity, organism-based; conditions: in vivo
Rattus norvegicus [20] = test: Neurotoxicity in rat at 30 mg/kg, po after 2 hrs by rotarod test; type: toxicity, organism-based; conditions: in vivo
Rattus norvegicus [21] = test: Neurotoxicity in rat at 30 mg/kg, po after 4 hrs by rotarod test; type: toxicity, organism-based; conditions: in vivo
Mus musculus [22] = test: Neurotoxicity in mouse at 100 mg/kg, ip after 0.5 hrs by rotarod test; type: toxicity, organism-based; conditions: in vivo; summary of the method: as §3
Vibrio harveyi [23] = test: Mutagenicity in Vibrio harveyi BB7 assessed as number of colonies after 48 hrs (reference value: 13 to 14 no_unit); type: ADME, organism-based; conditions: in vivo
Summary of the method: (§5)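 Vibrio harveyi mutagenicity test: test compound was added to exponentially growing cultures (A600 = 0.1, 30 °C) and grown to OD600 0.3–0.4. Then 5 × 10^6 cells were plated on BOSS agar with neomycin (final 100 µg/mL) and incubated 48 h at 30 °C. Neomycin-resistant colonies were counted. Triplicate; controls were water, DMSO and NQNO 40 ng/mL.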

Vibrio harveyi [24] = test: Mutagenicity in Vibrio harveyi BB7X assessed as number of colonies after 48 hrs (reference value: 15 to 16 no_unit); type: ADME, organism-based; conditions: in vivo; summary of the method: as §5
Vibrio harveyi [25] = test: Mutagenicity in Vibrio harveyi BB7M assessed as number of colonies after 48 hrs (reference value: 13 to 14 no_unit); type: ADME, organism-based; conditions: in vivo; summary of the method: as §5
Vibrio harveyi [26] = test: Mutagenicity in Vibrio harveyi BB7XM assessed as number of colonies after 48 hrs (reference value: 14 no_unit); type: ADME, organism-based; conditions: in vivo; summary of the method: as §5
Rattus norvegicus [27] = test: Anticonvulsant activity in rat assessed as protection against maximal electric shock-induced seizures at 30 mg/kg, po measured after 4 hrs; type: functional, organism-based; summary of the method: as §4
Vibrio harveyi [28] = test: Antimutagenic activity against Vibrio harveyi BB7 assessed as inhibition of NQNO-induced mutagenicity after 48 hrs; type: functional
Summary of the method: (§6)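 V. harveyi cultures grown exponentially to A600 0.1 at 30 °C, exposed to test compound for 15 min, then to NQNO, and grown on to A600 0.3–0.4. 5 × 10⁶ cells plated on BOSS agar with neomycin (100, final). Neomycin-resistant colonies counted after 48 h at 30 °C. Result given as % inhibition of NQNO mutagenicity; three independent repeats.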

Vibrio harveyi [29] = test: Antimutagenic activity against Vibrio harveyi BB7X assessed as inhibition of NQNO-induced mutagenicity after 48 hrs; type: functional; summary of the method: as §6
Vibrio harveyi [30] = test: Antimutagenic activity against Vibrio harveyi BB7M assessed as inhibition of NQNO-induced mutagenicity after 48 hrs; type: functional; summary of the method: as §6
Vibrio harveyi [31] = test: Antimutagenic activity against Vibrio harveyi BB7XM assessed as inhibition of NQNO-induced mutagenicity after 48 hrs; type: functional; summary of the method: as §6
Rattus norvegicus [32] = test: Anticonvulsant activity in rat assessed as protection against maximal electric shock-induced seizures at 30 mg/kg, po measured after […]; type: functional, organism-based

| SMILES | Activity (Mus musculus [1]) | Activity (Mus musculus [2]) | Activity (Mus musculus [3]) | Activity (Mus musculus [4]) | Activity (Mus musculus [5]) | Activity (Mus musculus [6]) | Activity (Mus musculus [7]) | Activity (Mus musculus [8]) | Activity (Mus musculus [9]) | Activity (Mus musculus [10]) | Activity (Mus musculus [11]) | Activity (Mus musculus [12]) | Activity (Rattus norvegicus [16]) | Activity (Rattus norvegicus [17]) | Activity (Rattus norvegicus [18]) | Activity (Rattus norvegicus [19]) | Activity (Rattus norvegicus [20]) | Activity (Rattus norvegicus [21]) | Activity (Mus musculus [22]) | Activity (Vibrio harveyi [23]) | other results |
| --- | --- | --- | --- | --- | --- | --- | --- | --- | --- | --- | --- | --- | --- | --- | --- | --- | --- | --- | --- | --- | --- |
| Cc1cccc(OCCNC(C)CO)c1C (centres undefined) | inactive | inactive | Active | inactive | inactive | inactive | inactive | inactive | Non-toxic | Non-toxic | Non-toxic | Toxic |  |  |  |  |  |  |  |  |  |
| Cc1cc(C)c(OCCN[C@@H]2CCCC[C@H]2O)c(C)c1 (racemic) | Active | inactive |  | inactive | inactive |  | inactive | inactive | Non-toxic | Non-toxic | Non-toxic | Toxic | inactive | Non-toxic | Non-toxic | Non-toxic | Non-toxic | Non-toxic | Toxic |  | Activity (Rattus norvegicus [13]): inactive; Activity (Rattus norvegicus [14]): inactive; Activity (Mus musculus [15]): inactive |
| Cc1cccc(OCCCNC(C)CO)c1C (centres undefined) | inactive | inactive | Active | inactive | inactive | inactive | inactive | inactive | Non-toxic | Non-toxic | Non-toxic | Toxic |  |  |  |  |  |  | Toxic |  |  |
| Cc1cccc(OCCOCCN[C@H]2CC[C@H](O)CC2)c1C |  |  |  |  |  |  |  |  |  |  |  |  |  |  |  |  |  |  |  | 22 | Activity (Vibrio harveyi [24]): 27; Activity (Vibrio harveyi [25]): 25; Activity (Vibrio harveyi [26]): 20 |
| Cc1cc(C)c(OCCNC(C)CO)c(C)c1 (centres undefined) | inactive | inactive | Active | inactive | inactive | inactive | inactive | inactive | Non-toxic | Non-toxic | Non-toxic | Toxic | inactive | Non-toxic | Non-toxic | Non-toxic | Non-toxic | Non-toxic | Toxic |  | Activity (Rattus norvegicus [14]): inactive; Activity (Rattus norvegicus [27]): inactive |
| CCC(CO)NCCCOc1cccc(C)c1C (centres undefined) | inactive | inactive | Active | inactive | inactive | inactive | inactive | inactive | Non-toxic | Non-toxic | Non-toxic | Toxic |  |  |  |  |  |  | Toxic |  |  |
| Cc1cccc(C)c1OCCOCCN1CCC(O)CC1 | inactive | inactive |  | inactive | inactive |  | inactive | inactive | Non-toxic | Non-toxic | Non-toxic | Toxic |  |  |  |  |  |  |  | 22 | Activity (Vibrio harveyi [24]): 16; Activity (Vibrio harveyi [25]): 18; Activity (Vibrio harveyi [26]): 26; inhibition (INH) (Vibrio harveyi [28]): 84%; inhibition (INH) (Vibrio harveyi [29]): 12%; inhibition (INH) (Vibrio harveyi [30]): 34%; inhibition (INH) (Vibrio harveyi [31]): 26% |
| Cc1cc(C)c(OCCN[C@H]2CC[C@H](O)CC2)c(C)c1 | inactive | inactive | Active | inactive | inactive | inactive | inactive |  | Non-toxic | Non-toxic | Non-toxic | Toxic | inactive | Non-toxic | Non-toxic | Non-toxic | Non-toxic | Non-toxic |  |  | Activity (Rattus norvegicus [13]): inactive; Activity (Rattus norvegicus [14]): inactive; Activity (Rattus norvegicus [32]): inactive |
| Cc1cccc(OCCNC(C)(C)CO)c1C | inactive | inactive | Active | inactive | inactive | inactive | inactive | inactive | Non-toxic | Non-toxic | Non-toxic | Toxic |  |  |  |  |  |  |  |  |  |
| CCC(CO)NCCOc1cccc(C)c1C (centres undefined) | inactive | inactive | Active | inactive | inactive | inactive | inactive | inactive | Non-toxic | Non-toxic | Non-toxic |  |  |  |  |  |  |  | Toxic |  |  |
| Cc1cccc(C)c1OCCOCCN[C@@H]1CCCC[C@H]1O (racemic) | inactive | inactive | Active | inactive | inactive | inactive | inactive | inactive | Non-toxic | Non-toxic | Non-toxic | Toxic | inactive | Non-toxic | Non-toxic | Non-toxic | Non-toxic | Non-toxic | Non-toxic | 29 | Activity (Rattus norvegicus [13]): inactive; Activity (Rattus norvegicus [27]): inactive; Activity (Rattus norvegicus [32]): inactive; Activity (Vibrio harveyi [24]): 25; Activity (Vibrio harveyi [25]): 26; Activity (Vibrio harveyi [26]): 22; inhibition (INH) (Vibrio harveyi [28]): 82%; inhibition (INH) (Vibrio harveyi [29]): 52%; inhibition (INH) (Vibrio harveyi [30]): 75%; inhibition (INH) (Vibrio harveyi [31]): 33% |
| Cc1ccc(OCCN[C@H](C)CO)c(C)c1 |  |  |  |  |  |  |  |  |  |  |  |  |  |  |  |  |  |  |  | 22 | Activity (Vibrio harveyi [24]): 17; Activity (Vibrio harveyi [25]): 26; Activity (Vibrio harveyi [26]): 23 |
